Measured values as given in ChEMBL document CHEMBL3585321, “Synthesis and antimicrobial activity of chloramphenicol-polyamine conjugates” (Bioorg Med Chem, 2015).
Activity calls are given as the source filed them. The calls are words filed in the database; no cut-off is given here.

What was measured:
[1] = Inhibition of Escherichia coli K-12 70S ribosome poly(U)-programmed ribosome (complex C) bearing tRNAPhe at E-site and Ac[3H]Phe-tRNA at P-site assessed as reduction in peptide bond formation using puromycin(S) substrate
Staphylococcus aureus [2] = test: Antibacterial activity against methicillin-resistant Staphylococcus aureus GRE2272 assessed as inhibition of bacterial growth; assay type: functional, organism-based
Staphylococcus aureus [3] = test: Antibacterial activity against methicillin-resistant Staphylococcus aureus GRE2372 assessed as inhibition of bacterial growth; assay type: functional, organism-based
Staphylococcus aureus [4] = test: Antibacterial activity against methicillin-resistant Staphylococcus aureus GRE2691 assessed as inhibition of bacterial growth; assay type: functional, organism-based
Staphylococcus aureus [5] = test: Antibacterial activity against wild type Staphylococcus aureus assessed as inhibition of bacterial growth; assay type: functional, organism-based
Escherichia coli [6] = test: Antibacterial activity against wild type Escherichia coli K-12 assessed as inhibition of bacterial growth; assay type: functional, organism-based
Escherichia coli [7] = test: Antibacterial activity against Escherichia coli BL21(DE3) expressing delta-tolC gene assessed as inhibition of bacterial growth; assay type: functional, organism-based
Method in brief: (§1)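 IC50 from bacterial cultures grown in LB medium without drug or with drug across a range of concentrations, reported in μM. Three independent experiments, each with two replicates, given as mean±SD.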

Escherichia coli [8] = test: Antibacterial activity against Escherichia coli Rosetta(DE3) containing rare tRNA genes and chloramphenicol resistant gene in pLysS plasmid assessed as inhibition of bacterial growth; assay type: functional, organism-based; method in brief: as §1
Staphylococcus aureus [9] = test: Antibacterial activity against wild type Staphylococcus aureus assessed as inhibition of bacterial growth at antibacterial IC50 level in presence of 10 times IC50 levels of putrescine; assay type: functional, organism-based
Method in brief: (§2)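 Cells started at A560 0.020 in M9 medium with drug at its own growth IC50, alone or with putrescine, spermidine or spermine at 10×IC50. Cultures run until the drug-free control reached A560 0.800. Growth given as percent of control optical density. At least three experiments, two replicates each, mean±SD, p<0.05.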

Staphylococcus aureus [10] = test: Antibacterial activity against wild type Staphylococcus aureus assessed as inhibition of bacterial growth at antibacterial IC50 level in presence of 10 times IC50 levels of spermine; assay type: functional, organism-based; method in brief: as §2
Staphylococcus aureus [11] = test: Antibacterial activity against wild type Staphylococcus aureus assessed as inhibition of bacterial growth at antibacterial IC50 level in presence of 10 times IC50 levels of spermidine; assay type: functional, organism-based; method in brief: as §2
Escherichia coli [12] = test: Antibacterial activity against wild type Escherichia coli K-12 assessed as inhibition of bacterial growth at antibacterial IC50 level in presence of 10 times IC50 levels of putrescine; assay type: functional, organism-based; method in brief: as §2
Escherichia coli [13] = test: Antibacterial activity against wild type Escherichia coli K-12 assessed as inhibition of bacterial growth at antibacterial IC50 level in presence of 10 times IC50 levels of spermine; assay type: functional, organism-based; method in brief: as §2
Escherichia coli [14] = test: Antibacterial activity against wild type Escherichia coli K-12 assessed as inhibition of bacterial growth at antibacterial IC50 level in presence of 10 times IC50 levels of spermidine; assay type: functional, organism-based; method in brief: as §2

| Compound | Ki [1] | growth inhibition (GI) (Staphylococcus aureus [2]) | growth inhibition (GI) (Staphylococcus aureus [3]) | growth inhibition (GI) (Staphylococcus aureus [4]) | also measured |
| --- | --- | --- | --- | --- | --- |
| NCCCCN(CCCN)C(=O)CCC(=O)N[C@H](CO)[C@H](O)c1ccc([N+](=O)[O-])cc1 [listing 1 of 3 here] | 1.2 µM | – | – | – | – |
| NC[C@H]1O[C@H](O[C@H]2[C@H](O)[C@@H](O[C@H]3O[C@H](CO)[C@@H](O)[C@H](N)[C@H]3O)[C@H](N)C[C@@H]2N)[C@H](O)[C@@H](O)[C@@H]1O | – | inactive | inactive | inactive | – |
| CCC[C@@H]1C[C@@H](C(=O)N[C@@H]([C@H]2O[C@H](SC)[C@H](O)[C@@H](O)[C@H]2O)[C@H](C)Cl)N(C)C1 | – | inactive | inactive | Active | – |
| CC[C@H]1OC(=O)[C@H](C)[C@@H](O[C@H]2C[C@@](C)(OC)[C@@H](O)[C@H](C)O2)[C@H](C)[C@@H](O[C@@H]2O[C@H](C)C[C@H](N(C)C)[C@H]2O)[C@](C)(O)C[C@@H](C)C(=O)[C@H](C)[C@@H](O)[C@]1(C)O | – | inactive | inactive | inactive | – |
| NCCCCNC(=O)c1ccccc1C(=O)N[C@H](CO)[C@H](O)c1ccc([N+](=O)[O-])cc1 [listing 1 of 2 here] | 8.45 µM | – | – | – | – |
| GENTAMICIN | – | inactive | Active | inactive | – |
| CO[C@@]1(NC(=O)Cc2cccs2)C(=O)N2C(C(=O)O)=C(COC(N)=O)CS[C@@H]21 | – | inactive | inactive | inactive | – |
| NCCCCNCCCCNCCCNC(=O)[C@@H](NC(=O)C(Cl)Cl)[C@H](O)c1ccc([N+](=O)[O-])cc1 | 5 µM | – | – | – | – |
| O=C(CCNC(=O)c1nc[nH]n1)N[C@H](CO)[C@H](O)c1ccc([N+](=O)[O-])cc1 | 4 µM | – | – | – | IC50 (Staphylococcus aureus [2]): > 100 µM; IC50 (Staphylococcus aureus [3]): > 100 µM; IC50 (Staphylococcus aureus [4]): > 100 µM; IC50 (Staphylococcus aureus [5]): 66 µM; IC50 (Escherichia coli [6]): > 200 µM; IC50 (Escherichia coli [7]): > 200 µM; IC50 (Escherichia coli [8]): > 200 µM |
| NCCCNCCCCNCCCNC(=O)CCC(=O)N[C@H](CO)[C@H](O)c1ccc([N+](=O)[O-])cc1 [listing 1 of 2 here] | 0.75 µM | – | – | – | – |
| Cc1onc(-c2ccccc2)c1C(=O)N[C@@H]1C(=O)N2[C@@H]1SC(C)(C)[C@@H]2C(=O)O | – | inactive | inactive | inactive | – |
| O=C(N[C@H](CO)[C@H](O)c1ccc([N+](=O)[O-])cc1)c1nc[nH]n1 | 1 µM | – | – | – | IC50 (Staphylococcus aureus [2]): > 100 µM; IC50 (Staphylococcus aureus [3]): > 100 µM; IC50 (Staphylococcus aureus [4]): > 100 µM; IC50 (Staphylococcus aureus [5]): > 100 µM; IC50 (Escherichia coli [6]): > 300 µM; IC50 (Escherichia coli [7]): > 300 µM; IC50 (Escherichia coli [8]): > 300 µM |
| CN(C)[C@@H]1C(O)=C(C(N)=O)C(=O)[C@@]2(O)C(O)=C3C(=O)c4c(O)cccc4[C@@](C)(O)[C@H]3C[C@@H]12 | – | inactive | Active | inactive | – |
| CC(=O)N[C@@H]1[C@H](Oc2c3cc4cc2Oc2ccc(cc2Cl)[C@@H](O[C@@H]2O[C@@H](CO)[C@@H](O)[C@H](O)[C@@H]2NC(C)=O)[C@@H]2NC(=O)[C@H](NC(=O)[C@@H]4NC(=O)[C@H]4NC(=O)[C@@H](Cc5ccc(c(Cl)c5)O3)NC(=O)[C@H](N)c3ccc(O)c(c3)Oc3cc(O)cc4c3)c3ccc(O)c(c3)-c3c(O[C@H]4O[C@H](CO)[C@@H](O)[C@@H](O)[C@@H]4O)cc(O)cc3[C@@H](C(=O)O)NC2=O)O[C@@H](CO)[C@@H](O)[C@@H]1O | – | Active | Active | Active | – |
| NCCCCN(CCCN)C(=O)CCC(=O)N[C@H](CO)[C@H](O)c1ccc([N+](=O)[O-])cc1 [listing 2 of 3 here] | – | – | – | – | growth inhibition (GI) (Staphylococcus aureus [9]): inactive; growth inhibition (GI) (Staphylococcus aureus [10]): inactive; growth inhibition (GI) (Staphylococcus aureus [11]): inactive; growth inhibition (GI) (Escherichia coli [12]): inactive; growth inhibition (GI) (Escherichia coli [13]): inactive; growth inhibition (GI) (Escherichia coli [14]): inactive |
| NCCCCNC(=O)CCC(=O)N[C@H](CO)[C@H](O)c1ccc([N+](=O)[O-])cc1 [listing 1 of 2 here] | 0.9 µM | – | – | – | – |
| NCCCCNC(=O)CCC(=O)N[C@H](CO)[C@H](O)c1ccc([N+](=O)[O-])cc1 [listing 2 of 2 here] | – | – | – | – | IC50 (Staphylococcus aureus [2]): > 200 µM; IC50 (Staphylococcus aureus [3]): > 200 µM; IC50 (Staphylococcus aureus [4]): > 200 µM; IC50 (Escherichia coli [6]): > 200 µM; IC50 (Escherichia coli [7]): > 200 µM; IC50 (Escherichia coli [8]): > 200 µM |
| NCCCCN(CCCN)C(=O)CCC(=O)N[C@H](CO)[C@H](O)c1ccc([N+](=O)[O-])cc1 [listing 3 of 3 here] | – | – | – | – | IC50 (Staphylococcus aureus [2]): > 100 µM; IC50 (Staphylococcus aureus [3]): > 100 µM; IC50 (Staphylococcus aureus [4]): > 200 µM; IC50 (Staphylococcus aureus [5]): 12.7 µM; IC50 (Escherichia coli [6]): > 150 µM; IC50 (Escherichia coli [7]): > 100 µM; IC50 (Escherichia coli [8]): > 100 µM |
| CO[C@H]1/C=C/O[C@@]2(C)Oc3c(C)c(O)c4c(O)c(c(/C=N/N5CCN(C)CC5)c(O)c4c3C2=O)NC(=O)/C(C)=C\C=C\[C@H](C)[C@H](O)[C@@H](C)[C@@H](O)[C@@H](C)[C@H](OC(C)=O)[C@@H]1C | – | Active | inactive | Active | – |
| CN[C@H](CC(C)C)C(=O)N[C@H]1C(=O)N[C@@H](CC(N)=O)C(=O)N[C@H]2C(=O)N[C@H]3C(=O)N[C@H](C(=O)N[C@H](C(=O)O)c4cc(O)cc(O)c4-c4cc3ccc4O)[C@H](O)c3ccc(c(Cl)c3)Oc3cc2cc(c3O[C@@H]2O[C@H](CO)[C@@H](O)[C@H](O)[C@H]2O[C@H]2C[C@](C)(N)[C@H](O)[C@H](C)O2)Oc2ccc(cc2Cl)[C@H]1O | – | Active | Active | Active | – |
| CCCCCCCCCC(=O)N[C@@H](Cc1c[nH]c2ccccc12)C(=O)N[C@H](CC(N)=O)C(=O)N[C@@H](CC(=O)O)C(=O)N[C@@H]1C(=O)NCC(=O)N[C@@H](CCCN)C(=O)N[C@@H](CC(=O)O)C(=O)N[C@H](C)C(=O)N[C@@H](CC(=O)O)C(=O)NCC(=O)N[C@H](CO)C(=O)N[C@@H]([C@H](C)CC(=O)O)C(=O)N[C@@H](CC(=O)c2ccccc2N)C(=O)O[C@@H]1C | – | Active | Active | Active | – |
| NCCCN(CCCCN(Cc1ccccc1)Cc1ccccc1)C(=O)CCC(=O)N[C@H](CO)[C@H](O)c1ccc([N+](=O)[O-])cc1 | 0.28 µM | – | – | – | – |
| NCCCCNC(=O)c1ccccc1C(=O)N[C@H](CO)[C@H](O)c1ccc([N+](=O)[O-])cc1 [listing 2 of 2 here] | – | – | – | – | IC50 (Staphylococcus aureus [2]): > 200 µM; IC50 (Staphylococcus aureus [3]): > 200 µM; IC50 (Staphylococcus aureus [4]): > 200 µM; IC50 (Escherichia coli [6]): > 200 µM; IC50 (Escherichia coli [7]): > 200 µM; IC50 (Escherichia coli [8]): > 200 µM |
| COc1cccc(OC)c1C(=O)N[C@@H]1C(=O)N2[C@@H]1SC(C)(C)[C@@H]2C(=O)O | – | inactive | inactive | inactive | – |
| CC(=O)O[C@H]1C[C@@]2(C)[C@@H](C[C@@H](O)[C@H]3[C@@]4(C)CC[C@@H](O)[C@@H](C)[C@@H]4CC[C@@]32C)/C1=C(\CCC=C(C)C)C(=O)O | – | inactive | inactive | inactive | – |
| NCCCNCCCCNCCCNC(=O)CCC(=O)N[C@H](CO)[C@H](O)c1ccc([N+](=O)[O-])cc1 [listing 2 of 2 here] | – | – | – | – | growth inhibition (GI) (Staphylococcus aureus [9]): inactive; growth inhibition (GI) (Staphylococcus aureus [10]): inactive; growth inhibition (GI) (Staphylococcus aureus [11]): inactive; growth inhibition (GI) (Escherichia coli [12]): inactive; growth inhibition (GI) (Escherichia coli [13]): inactive; growth inhibition (GI) (Escherichia coli [14]): inactive |
